Assay results published in ChEMBL document CHEMBL1134766, “Synthesis of 2beta-acyl-3beta-(substituted naphthyl)-8-azabicyclo[3.2.1]octanes and their binding affinities at dopamine and serotonin transport sites” (J Med Chem, 2001).

Legend:
[1] = target: Norepinephrine transporter (Rattus norvegicus, UniProt Q9WTR4); assay: Affinity for the displacement of [3H]paroxetine binding to norepinephrine transporter (NET) in rat frontal cortex membranes; assay type: cell membranes, Membrane
[2] = target: Monoamine transporters; serotonin & dopamine (Rattus norvegicus) (UniProt P31652+P23977); assay: SERT/DAT (serotonin transporter/dopamine transporter) binding potency ratio; assay type: protein assay
[3] = target: Sodium-dependent serotonin transporter (Rattus norvegicus, UniProt P31652); assay: Affinity for the displacement of [3H]paroxetine binding to serotonin transporter (SERT) in rat frontal cortex membranes; assay type: cell membranes, Membrane
Outline: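 Displacement of 0.4 nM [3H]paroxetine in frontal cortex membranes (50 mg original wet weight) dissected from frozen Sprague-Dawley rat brains, using 7-10 analogue concentrations. Nonspecific binding was defined with 10 µM fluoxetine. Ki was obtained by nonlinear curve fitting and the Cheng-Prusoff equation. Values are mean ± SEM of ≥3 experiments, each in triplicate.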

[4] = target: Sodium-dependent dopamine transporter (Rattus norvegicus, UniProt P23977); assay: Inhibitory activity in displacing [125I]- RTI-55 binding to dopamine transporter in rat striatal membranes; assay type: cell membranes, Striatum, Membrane
Outline: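 Nonspecific binding was defined with 1 µM WF-23. Curves were fitted by nonlinear regression, and IC50 is reported because binding at this transporter is multiphasic. Values are mean ± SEM of ≥3 experiments, each run in triplicate.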

Sequence of Norepinephrine transporter (Q9WTR4 whole entry): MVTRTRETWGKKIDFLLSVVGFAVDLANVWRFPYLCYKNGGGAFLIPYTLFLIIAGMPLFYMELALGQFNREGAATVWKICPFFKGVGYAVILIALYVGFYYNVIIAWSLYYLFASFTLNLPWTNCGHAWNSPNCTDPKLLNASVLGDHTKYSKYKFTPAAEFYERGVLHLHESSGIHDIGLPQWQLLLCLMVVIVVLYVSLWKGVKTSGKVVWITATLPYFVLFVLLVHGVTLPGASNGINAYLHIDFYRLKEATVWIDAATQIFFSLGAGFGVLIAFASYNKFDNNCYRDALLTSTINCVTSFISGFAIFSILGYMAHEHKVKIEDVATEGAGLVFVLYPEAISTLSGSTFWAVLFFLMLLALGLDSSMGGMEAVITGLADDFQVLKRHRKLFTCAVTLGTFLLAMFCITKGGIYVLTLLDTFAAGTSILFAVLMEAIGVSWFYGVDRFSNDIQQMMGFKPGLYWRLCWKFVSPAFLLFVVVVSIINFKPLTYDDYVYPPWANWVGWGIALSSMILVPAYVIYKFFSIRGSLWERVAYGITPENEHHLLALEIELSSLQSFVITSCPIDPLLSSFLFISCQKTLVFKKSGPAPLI
Sequence of Sodium-dependent serotonin transporter (P31652 whole entry): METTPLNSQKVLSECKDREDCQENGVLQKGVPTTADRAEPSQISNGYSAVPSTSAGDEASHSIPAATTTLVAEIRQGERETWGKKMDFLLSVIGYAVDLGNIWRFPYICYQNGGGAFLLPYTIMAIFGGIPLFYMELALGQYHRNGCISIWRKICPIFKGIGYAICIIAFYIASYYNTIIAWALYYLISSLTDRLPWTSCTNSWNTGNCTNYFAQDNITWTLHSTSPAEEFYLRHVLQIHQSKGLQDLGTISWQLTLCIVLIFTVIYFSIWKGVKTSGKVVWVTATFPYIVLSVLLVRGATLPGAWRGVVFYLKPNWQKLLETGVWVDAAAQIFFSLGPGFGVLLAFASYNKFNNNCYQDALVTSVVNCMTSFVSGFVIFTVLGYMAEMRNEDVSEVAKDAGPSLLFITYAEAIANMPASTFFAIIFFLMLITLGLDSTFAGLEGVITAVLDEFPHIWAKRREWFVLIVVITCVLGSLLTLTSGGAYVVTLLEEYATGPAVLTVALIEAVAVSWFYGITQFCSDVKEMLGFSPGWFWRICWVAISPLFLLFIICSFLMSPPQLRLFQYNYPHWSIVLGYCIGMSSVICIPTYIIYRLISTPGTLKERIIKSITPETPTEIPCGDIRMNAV
Sequence of Monoamine transporters; serotonin & dopamine (Rattus norvegicus) (P23977 whole entry, looked up): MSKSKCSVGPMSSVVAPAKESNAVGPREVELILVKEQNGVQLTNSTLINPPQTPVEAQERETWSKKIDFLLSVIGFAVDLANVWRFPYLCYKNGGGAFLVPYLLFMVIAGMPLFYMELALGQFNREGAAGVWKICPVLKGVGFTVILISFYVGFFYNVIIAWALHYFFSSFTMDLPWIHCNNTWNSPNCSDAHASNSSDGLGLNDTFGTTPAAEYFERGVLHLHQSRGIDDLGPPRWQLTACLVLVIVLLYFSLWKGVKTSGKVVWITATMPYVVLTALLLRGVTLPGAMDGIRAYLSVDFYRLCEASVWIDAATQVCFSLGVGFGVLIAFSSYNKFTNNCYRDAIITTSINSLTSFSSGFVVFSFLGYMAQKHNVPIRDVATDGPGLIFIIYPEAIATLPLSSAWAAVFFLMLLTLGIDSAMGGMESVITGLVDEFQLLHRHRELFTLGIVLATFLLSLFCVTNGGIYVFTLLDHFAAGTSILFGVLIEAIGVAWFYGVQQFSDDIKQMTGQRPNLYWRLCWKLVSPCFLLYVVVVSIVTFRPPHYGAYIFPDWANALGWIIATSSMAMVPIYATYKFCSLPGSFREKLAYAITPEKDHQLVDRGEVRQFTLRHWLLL
Sequence of Monoamine transporters; serotonin & dopamine (Rattus norvegicus) (P31652 whole entry, looked up): as the sequence (P31652 whole entry) above
Sequence of Sodium-dependent dopamine transporter (P23977 whole entry): as the sequence (P23977 whole entry, looked up) above

SMILES | Ki [1] [nM] | Potency ratio [2] | Ki [3] [nM] | IC50 [4] [nM]
CC(=O)C1C(c2cccc3ccccc23)CC2CCC1N2C (stereo in doubt; form 2) [listing 1 of 2 here] | 165 |  |  | 
CC(=O)C1C(c2cccc3ccccc23)CC2CCC1N2C (stereo in doubt; form 2) [listing 2 of 2 here] |  | 0.4 |  | 
CCC(=O)C1C(c2ccc3c(I)c(OC)ccc3c2)CC2CCC1N2C (configuration not stated) | 781 | 0.6 | 2.27 | 1.31
CC(=O)C1C(c2cccc3ccccc23)CC2CCC1N2C (stereo in doubt; form 1) [listing 1 of 2 here] |  |  | 217 | 97
CCC(=O)C1C(c2ccc3c([N+](=O)[O-])c(OC)ccc3c2)CC2CCC1N2C (configuration not stated) |  | 10 | 15 | 148
CC(=O)C1C(c2ccc3ccccc3c2)CC2CCC1N2C (configuration not stated) | 4.9 | 1.2 |  | 1.27
CCC(=O)C1C(c2ccc(C(C)C)c3ccccc23)CC2CCC1N2C (configuration not stated) | > 10000 | 2 | 136 | 225
CCC(=O)C1C(c2ccc3ccc(I)cc3c2)CC2CCC1N2C (configuration not stated) |  | 0.5 | 0.47 | 0.45
CCC(=O)C1C(c2ccc3cc(CC)ccc3c2)CC2CCC1N2C (configuration not stated) | 27.7 | 0.4 | 0.38 | 0.15
CCC(=O)C1C(c2ccc(C)cc2)CC2CCC1N2C (configuration not stated) | 65 | 0.06 |  | 
CCC(=O)C1C(c2ccc(C)c3ccccc23)CC2CCC1N2C (configuration not stated) | 163 | 3 | 8.99 | 25.1
CCC(=O)C1C(c2ccc3c(C(C)=O)c(OC)ccc3c2)CC2CCC1N2C (configuration not stated) | 498 | 0.8 | 15.8 | 12.6
CCC(=O)C1C(c2ccc3ccccc3c2)CC2CCC1N2C (stereo in doubt) [listing 1 of 2 here] |  | 0.15 |  | 
CCC(=O)C1C(c2ccc(CC)c3ccccc23)CC2CCC1N2C (configuration not stated) | 4770 | 0.7 | 175 | 75.1
CCC(=O)C1C2CCC(CC1c1ccc3ccccc3c1)N2 (configuration not stated) | 2.05 | 0.13 | 0.23 | 0.03
CC(C)C(=O)C1C(c2ccc3ccccc3c2)CC2CCC1N2C (configuration not stated) | 37.6 | 0.12 | 2.08 | 0.25
CC(=O)C1C(c2cccc3ccccc23)CC2CCC1N2C (stereo in doubt; form 1) [listing 2 of 2 here] |  | 0.45 |  | 
CCC(=O)C1C(c2ccc3cc(OC)ccc3c2)CC2CCC1N2C (configuration not stated) |  | 0.05 | 2.24 | 0.13
CCC(=O)C1C(c2ccc3ccccc3c2)CC2CCC1N2C (stereo in doubt; 8) |  | 0.3 |  | 
CCC(=O)C1C(c2cccc3ccccc23)CC2CCC1N2C (configuration not stated) | 49 | 0.3 |  | 
CCC(=O)C1C(c2ccc3cc(C(C)C)ccc3c2)CC2CCC1N2C (configuration not stated) |  | 0.2 | 1.97 | 0.39
C=C(C)c1c(OC)ccc2cc(C3CC4CCC(C3C(=O)CC)N4C)ccc12 (configuration not stated) | 2330 | 0.5 | 88 | 45
CCC(=O)C1C(c2ccc3ccccc3c2)CC2CCC1N2C (stereo in doubt) [listing 2 of 2 here] | 68 |  | 16.4 | 2.51
CCC(=O)C1C(c2ccc3cc(I)ccc3c2)CC2CCC1N2C (configuration not stated) |  | 1 | 0.37 | 0.35
CCC(=O)C1C(c2ccc3c(CC)c(OC)ccc3c2)CC2CCC1N2C (configuration not stated) | 3360 | 4.1 | 7.55 | 30.8
